In ChEMBL document CHEMBL4190193, “Stachybotrysins A-G, Phenylspirodrimane Derivatives from the Fungus Stachybotrys chartarum” (J Nat Prod, 2017):

Legend:
[1] = test system: Human immunodeficiency virus 1; experiment: Antiviral activity against VSV-G pseudotyped HIV1 infected in human SupT1 cells after 48 hrs by firefly luciferase reporter gene assay; type: functional, organism-based; conditions: Human immunodeficiency virus 1, SUP-T1, 48 h
Procedure, shortened: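 293T cells (2 × 105) cotransfected with 0.6 μg pNL-Luc-E−-Vpu− and 0.4 μg pHIT/G. Supernatant harvested at 48 h, 0.45 μm filtered, capsid p24 quantified by antigen-capture ELISA. SupT1 cells infected at MOI 1, 37 °C, 48 h, with compound at several concentrations, each in triplicate. Efavirenz as control. Inhibition measured by firefly luciferase; IC50 calculated from it.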

Influenza A virus = experiment: Antiviral activity against VSV-G pseudotyped Influenza A virus infected in human SupT1 cells after 48 hrs by firefly luciferase reporter gene assay; type: functional, organism-based; conditions: SUP-T1, 48 h
NCI-H460 = experiment: Cytotoxicity against human NCI-H460 cells assessed as reduction in cell viability after 96 hrs by MTT assay; type: cell-based; conditions: NCI-H460, 96 h
Procedure, shortened: (§1)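 MTT assay. Cells were grown in RPMI 1640 with 10% FBS, penicillin and streptomycin at 37 °C under 5% CO2, then seeded at 1200 cells/well. Compounds were added after 24 h at 10−4 to 10−8 M (five concentrations, final DMSO 0.1% v/v) and incubated 96 h. Absorbance was read at 570 nm. Paclitaxel was the positive control, with triplicates per concentration; IC50 was calculated from these.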

HepG2 = experiment: Cytotoxicity against human HepG2 cells assessed as reduction in cell viability after 96 hrs by MTT assay; type: cell-based; conditions: HepG2, 96 h; procedure, shortened: as §1
BGC-823 = experiment: Cytotoxicity against human BGC823 cells assessed as reduction in cell viability after 96 hrs by MTT assay; type: cell-based; conditions: BGC-823, 96 h; procedure, shortened: as §1

Row | Structure (SMILES) | IC50 [1] | IC50 (Influenza A virus) | IC50 (NCI-H460) | IC50 (HepG2) | IC50 (BGC-823)
1 | C=C1CC[C@H]2C(C)(C)[C@H](O)CC[C@]2(C)[C@@]12Cc1c(O)cc(COC(C)=O)c(C=O)c1O2 | 15.6 to 20.5 µM |  |  |  | 
2 | CC(=O)/C=C/c1c(CO)cc(O)c2c1O[C@]1(C2)[C@H](C)CC[C@H]2C(C)(C)[C@H](O)CC[C@@]21C |  | 12.4 to 23.4 µM |  |  | 
3 | Cc1cc(O)c2c(c1C=O)O[C@]1(C2)[C@H](C)CC[C@H]2C(C)(C)[C@H](O)CC[C@@]21C | 15.6 to 20.5 µM |  | 15.8 µM | 18.4 µM | 21.9 µM
4 | CC(=O)O[C@@H]1CC[C@@]2(C)[C@@H](CC[C@@H](C)[C@]23Cc2c(O)cc4c(c2O3)COC4=O)C1(C)C |  | 12.4 to 23.4 µM |  |  | 
5 | NC(=O)c1ncn([C@@H]2O[C@H](CO)[C@@H](O)[C@H]2O)n1 [RIBAVIRIN] |  | 0.002 µM |  |  | 
6 | CC(=O)O[C@H]1C(=O)[C@@]2(C)[C@H]([C@H](OC(=O)c3ccccc3)[C@]3(O)C[C@H](OC(=O)[C@H](O)[C@@H](NC(=O)c4ccccc4)c4ccccc4)C(C)=C1C3(C)C)[C@]1(OC(C)=O)CO[C@@H]1C[C@@H]2O [PACLITAXEL] |  |  | 0.001 µM | 0.0063 µM | 0.0008 µM
7 | CC(=O)C[C@H]1OCc2cc(O)c3c(c21)O[C@]1(C3)[C@H](C)CC[C@H]2C(C)(C)[C@H](O)CC[C@@]21C |  | 12.4 to 23.4 µM |  |  | 
8 | CC(=O)O[C@@H]1CC[C@@]2(C)[C@@H](CC[C@@H](C)[C@]23Cc2c(O)cc(CO)c(C=O)c2O3)C1(C)C | 15.6 to 20.5 µM |  |  |  | 
9 | CC(=O)O[C@@H]1CC[C@@]2(C)[C@@H](CC[C@@H](C)[C@]23Cc2c(O)cc(C)c(C=O)c2O3)C1(C)C | 15.6 to 20.5 µM | 12.4 to 23.4 µM |  | 24.7 µM | 
10 | CC(=O)C[C@@H]1OCc2cc(O)c3c(c21)O[C@]1(C3)[C@H](C)CC[C@H]2C(C)(C)[C@H](O)CC[C@@]21C | 15.6 to 20.5 µM | 12.4 to 23.4 µM |  | 24.6 µM | 
